We go through two molecules from paper PMC3137751 (Biochemistry, 2010).

Each structure is given as a SMILES string. Values joined by “and” are separate entries in the source; they are usually repeats but may differ in a detail not shown here. Equal entries are not always repeated.

What all share (assay type): biochemical, yeast
Test [1] deals with T1, wild-type IDH1/IDH2 enzyme (Saccharomyces cerevisiae, UniProt P28241+P28834).
T1 sequence (P28834 12-360): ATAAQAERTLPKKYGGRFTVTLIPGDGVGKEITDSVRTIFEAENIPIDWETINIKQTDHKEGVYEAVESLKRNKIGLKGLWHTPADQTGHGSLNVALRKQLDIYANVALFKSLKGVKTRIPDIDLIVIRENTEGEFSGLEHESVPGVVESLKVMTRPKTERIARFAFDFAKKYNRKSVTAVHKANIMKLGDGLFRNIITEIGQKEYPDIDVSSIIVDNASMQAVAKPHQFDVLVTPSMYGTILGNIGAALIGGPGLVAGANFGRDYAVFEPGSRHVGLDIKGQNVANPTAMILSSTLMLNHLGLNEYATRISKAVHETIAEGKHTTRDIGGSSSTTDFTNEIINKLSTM
T1 sequence (P28241 16-369): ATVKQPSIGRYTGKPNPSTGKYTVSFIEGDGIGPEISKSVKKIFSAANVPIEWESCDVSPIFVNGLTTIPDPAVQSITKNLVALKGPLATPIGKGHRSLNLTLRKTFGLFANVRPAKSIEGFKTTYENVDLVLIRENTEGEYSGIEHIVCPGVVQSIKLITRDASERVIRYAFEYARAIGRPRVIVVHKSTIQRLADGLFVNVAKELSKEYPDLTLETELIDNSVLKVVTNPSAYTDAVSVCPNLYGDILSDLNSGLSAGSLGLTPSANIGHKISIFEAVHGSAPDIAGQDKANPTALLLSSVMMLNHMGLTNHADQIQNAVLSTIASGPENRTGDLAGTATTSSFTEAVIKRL
Briefly: Ligand protection from diamide-induced inactivation.

In the next test the target is T2, ^-5IDH1/IDH2 enzyme (Saccharomyces cerevisiae, UniProt P28241+P28834).
T2 sequence (P28834 17-360 limits assumed): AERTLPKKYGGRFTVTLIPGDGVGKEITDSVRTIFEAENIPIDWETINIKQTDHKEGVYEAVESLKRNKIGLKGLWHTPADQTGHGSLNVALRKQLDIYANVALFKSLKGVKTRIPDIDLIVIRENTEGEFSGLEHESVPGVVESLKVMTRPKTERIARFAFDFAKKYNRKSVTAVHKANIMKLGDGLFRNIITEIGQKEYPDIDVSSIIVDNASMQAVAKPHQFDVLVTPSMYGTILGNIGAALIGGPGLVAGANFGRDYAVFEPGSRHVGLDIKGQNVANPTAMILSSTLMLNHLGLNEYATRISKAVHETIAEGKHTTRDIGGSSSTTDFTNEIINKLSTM
T2 sequence (P28241 16-369): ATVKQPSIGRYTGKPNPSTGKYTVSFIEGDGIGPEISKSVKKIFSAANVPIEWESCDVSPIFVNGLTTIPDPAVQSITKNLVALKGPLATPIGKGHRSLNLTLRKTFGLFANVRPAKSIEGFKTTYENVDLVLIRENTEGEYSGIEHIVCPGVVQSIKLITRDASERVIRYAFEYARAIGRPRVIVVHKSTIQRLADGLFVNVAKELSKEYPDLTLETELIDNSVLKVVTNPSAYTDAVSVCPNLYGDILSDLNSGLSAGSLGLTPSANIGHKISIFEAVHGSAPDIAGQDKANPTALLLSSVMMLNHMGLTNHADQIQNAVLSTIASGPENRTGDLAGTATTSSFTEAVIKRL
Described as above.

For test [2], the target named is T3, IDH1/IDH2 enzyme (wild-type, octameric) (Saccharomyces cerevisiae, UniProt P28241+P28834).
T3 sequence (P28834 12-360): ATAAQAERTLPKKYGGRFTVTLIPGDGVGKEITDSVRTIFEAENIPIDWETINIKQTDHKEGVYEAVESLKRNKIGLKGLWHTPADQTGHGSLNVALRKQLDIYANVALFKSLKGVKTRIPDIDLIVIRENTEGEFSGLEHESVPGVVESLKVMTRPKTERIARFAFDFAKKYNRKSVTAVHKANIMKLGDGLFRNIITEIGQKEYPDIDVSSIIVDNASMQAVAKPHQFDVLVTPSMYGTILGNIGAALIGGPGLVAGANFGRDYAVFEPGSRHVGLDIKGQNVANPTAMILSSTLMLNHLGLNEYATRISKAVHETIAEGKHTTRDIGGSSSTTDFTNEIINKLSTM
T3 sequence (P28241 16-369): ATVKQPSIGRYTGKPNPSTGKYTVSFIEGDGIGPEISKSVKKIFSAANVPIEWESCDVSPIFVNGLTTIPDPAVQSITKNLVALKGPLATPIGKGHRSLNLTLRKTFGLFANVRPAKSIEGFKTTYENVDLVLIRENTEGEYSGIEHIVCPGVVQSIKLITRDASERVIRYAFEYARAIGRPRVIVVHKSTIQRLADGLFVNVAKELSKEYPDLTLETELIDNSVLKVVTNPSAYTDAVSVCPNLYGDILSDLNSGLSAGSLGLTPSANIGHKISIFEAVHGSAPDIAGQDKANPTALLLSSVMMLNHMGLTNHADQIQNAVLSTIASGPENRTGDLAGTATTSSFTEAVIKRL
Briefly: Diamide inhibition of catalytic activity. In outline:
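Purified His-tagged enzyme (E. coli BL21-Gold (DE3), IPTG-induced, Ni-NTA purified) at 1 μM in 50 mM Tris-HCl pH 7.4 is held 2 h on ice with a range of diamide concentrations from a fresh water stock. Activity is then assayed (40 mM Tris-HCl pH 7.4, 1 mM D-isocitrate, 4 mM MgCl2, 0.5 mM NAD+; NADH formation, 24 °C). Untreated activity is set as 100%, and the 50% value is read from the graphs.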

Test [3] has as its target ^-5IDH1/IDH2 enzyme (truncated, octameric) (Saccharomyces cerevisiae, UniProt P28241+P28834). Briefly: Diamide inhibition of catalytic activity.
Test [4] concerns the target IDH1^G15D/IDH2 enzyme (tetrameric) (Saccharomyces cerevisiae, UniProt P28241+P28834, G26D). The test is described as follows: Diamide inhibition of catalytic activity.
For test [5], the target named is ^-5IDH1^G15D/IDH2 enzyme (tetrameric) (Saccharomyces cerevisiae, UniProt P28241+P28834, G26D). Briefly: Diamide inhibition of catalytic activity.
Test [6] concerns the target ^-5IDH1^D168K/IDH2 enzyme (tetrameric) (Saccharomyces cerevisiae, UniProt P28241+P28834, D179K). The test is described as follows: Diamide inhibition of catalytic activity.
The next test deals with T4, IDH1/IDH2 enzyme (Saccharomyces cerevisiae, UniProt P28241+P28834).
T4 sequence (P28834 12-360): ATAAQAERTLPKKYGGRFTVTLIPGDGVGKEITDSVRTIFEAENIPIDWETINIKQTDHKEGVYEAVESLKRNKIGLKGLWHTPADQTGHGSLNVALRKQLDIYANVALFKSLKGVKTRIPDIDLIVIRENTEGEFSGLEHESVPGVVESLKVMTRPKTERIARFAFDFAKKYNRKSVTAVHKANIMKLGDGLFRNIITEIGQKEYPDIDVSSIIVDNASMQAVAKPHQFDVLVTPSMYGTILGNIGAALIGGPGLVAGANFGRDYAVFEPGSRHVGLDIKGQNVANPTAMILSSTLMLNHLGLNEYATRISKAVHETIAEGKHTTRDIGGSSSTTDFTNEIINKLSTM
T4 sequence (P28241 16-369): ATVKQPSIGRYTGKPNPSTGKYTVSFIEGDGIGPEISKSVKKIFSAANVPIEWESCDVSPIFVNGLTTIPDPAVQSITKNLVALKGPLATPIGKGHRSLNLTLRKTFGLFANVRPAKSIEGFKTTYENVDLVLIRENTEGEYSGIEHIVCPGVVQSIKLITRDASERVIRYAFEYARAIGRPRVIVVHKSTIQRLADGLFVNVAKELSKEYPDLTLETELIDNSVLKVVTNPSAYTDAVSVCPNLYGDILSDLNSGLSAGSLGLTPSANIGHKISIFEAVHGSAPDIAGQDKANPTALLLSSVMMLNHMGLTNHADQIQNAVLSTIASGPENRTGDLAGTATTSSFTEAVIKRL
Conditions: no or low concentration (10 μM) of diamide, 2 h. Put shortly: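 Affinity-purified His-tagged enzyme (1 μM in 50 mM Tris-HCl pH 7.4) is treated 2 h on ice with 0 or 10 μM diamide. Then 3.5 μg samples are run on […] and stained with Coomassie blue to see the IDH2 Cys-150 disulfide band.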

The target of another test is T5, IDH1^G15D/IDH2 enzyme (Saccharomyces cerevisiae, UniProt P28241+P28834, G26D).
T5 sequence (P28834 12-360 G26D): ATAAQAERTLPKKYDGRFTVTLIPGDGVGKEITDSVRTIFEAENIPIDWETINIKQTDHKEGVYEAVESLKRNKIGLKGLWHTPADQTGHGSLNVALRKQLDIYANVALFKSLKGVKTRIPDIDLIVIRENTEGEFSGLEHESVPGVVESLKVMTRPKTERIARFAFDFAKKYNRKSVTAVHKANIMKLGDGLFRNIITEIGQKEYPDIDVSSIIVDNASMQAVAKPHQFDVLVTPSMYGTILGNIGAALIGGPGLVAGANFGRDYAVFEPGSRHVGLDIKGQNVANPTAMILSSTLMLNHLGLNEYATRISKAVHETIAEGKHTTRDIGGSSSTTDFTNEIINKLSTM
T5 sequence (P28241 16-369): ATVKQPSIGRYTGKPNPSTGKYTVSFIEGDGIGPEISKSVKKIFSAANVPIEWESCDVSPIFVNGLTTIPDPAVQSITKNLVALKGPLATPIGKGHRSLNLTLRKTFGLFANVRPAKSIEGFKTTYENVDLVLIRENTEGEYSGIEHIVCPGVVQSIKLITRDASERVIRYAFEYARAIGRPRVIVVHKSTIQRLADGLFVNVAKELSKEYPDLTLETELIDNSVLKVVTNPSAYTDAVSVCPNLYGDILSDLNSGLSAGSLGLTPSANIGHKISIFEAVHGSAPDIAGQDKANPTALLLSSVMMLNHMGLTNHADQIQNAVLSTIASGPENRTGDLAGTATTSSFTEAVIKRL
Conditions: 10 μM diamide, 2 h.

The mark [7] stands for this setting: 2 h, read-out: reduction in activity.

Sequence of ^-5IDH1^D168K/IDH2 enzyme (tetrameric) (P28834 17-360 D179K, one chain of several): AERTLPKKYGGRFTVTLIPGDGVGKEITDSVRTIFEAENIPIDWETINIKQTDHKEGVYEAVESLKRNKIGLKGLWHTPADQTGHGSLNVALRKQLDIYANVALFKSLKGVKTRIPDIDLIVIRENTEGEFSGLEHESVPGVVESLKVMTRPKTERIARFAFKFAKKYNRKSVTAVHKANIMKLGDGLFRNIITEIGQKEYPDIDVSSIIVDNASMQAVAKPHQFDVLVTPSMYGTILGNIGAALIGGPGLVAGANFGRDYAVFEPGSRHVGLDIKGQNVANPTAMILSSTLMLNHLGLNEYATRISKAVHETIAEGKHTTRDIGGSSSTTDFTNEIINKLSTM

As to `O=C(O)CC(O)(CC(=O)O)C(=O)O` [citrate], the “effect of citrate preincubation on diamide inhibition” value in test [1] (100 mM citrate, 4 mM MgCl2, 100 μM AMP for 15 min before 0.5 mM diamide) is given as “no inhibition by diamide was observed”; on ^-5IDH1/IDH2 enzyme (increasing citrate (0 to 100 mM), 4 mM MgCl2, 100 μM AMP before 0.16 mM diamide), “essentially no effect”.
For `CN(C)C(=O)/N=N/C(=O)N(C)C` [diamide], the IC50 amounted to 500 µM in test [2]; 160 µM in [3]; 6.5 µM in [4]; 7.5 µM in test [5]; 13 µM in test [6]. In addition, the “increase in sensitivity to diamide relative to the IDH1/IDH2 enzyme” value in [3] (^-5IDH1/IDH2 vs IDH1/IDH2, 120 min) is ~ 3 fold and 3 fold. In addition, the “formation of IDH2 Cys-150 disulfide bond” value was “no formation of this bond” at IDH1/IDH2 enzyme and “most of the IDH2 subunit is present as the disulfide bond form” on IDH1^G15D/IDH2 enzyme. Also, the inhibition at 500 µM in test [1] (setting [7]) amounted to 63%. Also, the inhibition at 160 µM at ^-5IDH1/IDH2 enzyme (setting [7]) came to 43%.

By IC50 is commonly meant the concentration at which inhibition is half-maximal. Low values mean greater potency in that assay, high ones weaker potency in that assay.
